Assay [1] relates to COLO 205. Put plainly: Cytotoxicity against human COLO205 cells after 48 hrs by XTT assay. Format: functional. To be noted: COLO 205, 48 h. The essentials:
(§1)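 Two-day XTT colorimetric assay run on COLO205 and KM12 in parallel. Cells kept in RPMI-1640 with phenol red, 2mM L-glutamine and 10% FBS at 37 °C, 5% CO₂, and discarded after 25 passages. For the assay, cells were harvested into phenol-red-free medium without antibiotics and plated at 5,000 cells/well. After 24 hrs of incubation, samples were added as eight 2-fold serial dilutions. Values are the average of at least two tests.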

Assay [2] has as its system KM12. Put plainly: Cytotoxicity against human KM12 cells after 48 hrs by XTT assay. Format: functional. To be noted: KM12, 48 h. Summed up:
as §1

Structures are written as SMILES.

As to `CC1(C)CC[C@@H](OC(=O)/C=C/c2ccc(O)cc2)[C@]2(C)[C@@H]3C(=CC[C@@H]12)CO[C@@H]3O`, the GI50 in assay [1] came to 18 µM; in assay [2] it was 14 µM.
As to `CC1(C)CC[C@@H](OC(=O)/C=C/c2ccc(O)cc2)[C@]2(C)[C@@H]3C(=CC[C@@]12O)CO[C@@H]3O`, the values for the GI50 in assay [1] and in assay [2] were 29 µM and 25 µM, respectively.
The like results for `CO[C@H]1O[C@H](OC)[C@H]2C1=CC[C@H]1C(C)(C)CC[C@@H](OC(=O)/C=C/c3ccc(O)cc3)[C@]21C` were, in that order, > 45 µM and > 45 µM.
`CC1(C)CC[C@@H](OC(=O)/C=C/c2ccc(O)cc2)[C@]2(C)[C@@H](C=O)C(C=O)=CC[C@@H]12`: the GI50 in assay [1] was 29 µM; in assay [2], 25 µM.
The corresponding values for `C=C(C)C1Cc2c(cc3c(c2O)C(=O)C[C@H](c2ccc(O)cc2)C3)O1` (stereo not given in full) are 35 µM and 29 µM.
The like results for `COc1ccc([C@H]2CC(=O)c3c(cc4c(c3O)C=CC(C)(C)O4)C2)cc1O` were, in that order, 11 µM and 17 µM.
The corresponding values for `COc1cc(O)c2c(c1)C[C@@H](c1ccc(O)c(O)c1)CC2=O` [CALOTHYRLONE A] are > 67 µM and > 67 µM.
For `CC1(C)CCC[C@]2(C)[C@H]3COC(=O)C3=CC[C@@H]12` [CINNAMOLIDE], the GI50 in assay [1] and in assay [2] was > 85 µM each time.
On to `C=C(C)C1Cc2c(cc3c(c2O)C(=O)C[C@H](c2ccc(O)c(O)c2)C3)O1` (stereo not given in full) [ISOZYGOLONE A], for which the GI50 in assay [1] and in assay [2] was 32 µM each time.
For `CC1(C)C=Cc2c(cc3c(c2O)C(=O)C[C@H](c2ccc(O)c(O)c2)C3)O1` [ZYGOLONE A], the GI50 was determined as 17 µM in assay [1] and 14 µM in assay [2].
